Source: ChEMBL document CHEMBL1154362, “Lead optimization and structure-based design of potent and bioavailable deoxycytidine kinase inhibitors” (Bioorg Med Chem Lett, 2009)
Activity calls are given as the source filed them. No cut-off for these calls is given here.

How the values were obtained:
Deoxycytidine kinase [1] = biological target: T1, Deoxycytidine kinase (Homo sapiens, UniProt P27707); experiment: Inhibition of human deoxycytidine kinase by lysate filter binding assay
Target sequence in this assay (P27707 whole entry): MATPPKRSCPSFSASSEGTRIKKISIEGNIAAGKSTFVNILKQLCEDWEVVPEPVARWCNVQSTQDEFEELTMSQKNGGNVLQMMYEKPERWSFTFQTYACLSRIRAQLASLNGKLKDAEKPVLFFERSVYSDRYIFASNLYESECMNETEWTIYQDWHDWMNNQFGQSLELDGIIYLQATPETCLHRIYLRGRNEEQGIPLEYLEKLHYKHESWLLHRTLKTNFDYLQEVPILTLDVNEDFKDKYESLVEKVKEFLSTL

[2] = AUC ((0 to infinity)) in mouse at 10 mg/kg, po; format: ADME, organism-based; design: time infinity, dose 10 mg/kg, route oral; conditions: plasma
Outline: (§1)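 Mouse PK: single doses of 10 mpk po and 1 mpk iv, with blood sampled to measure compound levels. Clearance and volume came from the iv dose. AUC to infinity, Cmax and other parameters came from the po dosing data.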

[3] = Cmax in mouse at 10 mg/kg, po; format: ADME, organism-based; design: dose 10 mg/kg, route oral; conditions: in vivo; outline: as §1
[4] = Half life in mouse at 10 mg/kg, po; format: ADME, organism-based; design: dose 10 mg/kg, route oral; conditions: in vivo; outline: as §1
[5] = Tmax in mouse at 10 mg/kg, po; format: ADME, organism-based; design: dose 10 mg/kg, route oral; conditions: in vivo; outline: as §1
[6] = Bioavailability in mouse at 10 mg/kg, po; format: ADME, organism-based; conditions: in vivo; outline: as §1
[7] = Terminal volume of distribution in mouse at 1 mg/kg, iv; format: ADME, organism-based; design: dose 1 mg/kg, route intravenous; conditions: in vivo, read-out: Vz; outline: as §1
[8] = Clearance in mouse at 1 mg/kg, iv; format: ADME, organism-based; design: dose 1 mg/kg, route intravenous; conditions: in vivo; outline: as §1
Liver microsomes = experiment: Stability in human liver microsomes; format: ADME, Microsome
[9] = Stability in mouse liver microsomes; format: ADME, Microsome
Deoxycytidine kinase [10] = biological target: Deoxycytidine kinase (Mus musculus, UniProt P43346); experiment: Inhibition of deoxycytidine kinase in anti CD3 and anti CD28 -stimulated mouse T cells assessed as reduction in [3H]deoxycitidine incorporation; format: cell-based, T-cell
Chain of Deoxycytidine kinase (Mus musculus, UniProt P43346) (P43346 whole entry): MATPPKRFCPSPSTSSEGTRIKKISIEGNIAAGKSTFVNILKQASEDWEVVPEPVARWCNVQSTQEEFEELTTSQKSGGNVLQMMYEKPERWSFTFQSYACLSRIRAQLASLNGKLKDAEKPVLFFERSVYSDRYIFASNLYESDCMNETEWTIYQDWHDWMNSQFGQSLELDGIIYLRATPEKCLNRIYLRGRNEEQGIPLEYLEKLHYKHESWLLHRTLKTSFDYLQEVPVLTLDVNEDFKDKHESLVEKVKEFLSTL

Deoxycytidine kinase [11] = biological target: T1, Deoxycytidine kinase; experiment: Inhibition of deoxycytidine kinase in anti CD3 and anti CD28 -stimulated human T cells assessed as reduction in [3H]deoxycitidine incorporation; format: cell-based, T-cell
Target sequence in this assay (P27707 whole entry): as the sequence (P27707 whole entry) above

Deoxycytidine kinase [12] = biological target: T1, Deoxycytidine kinase; experiment: Inhibition of deoxycytidine kinase in anti CD3 and anti CD28 -stimulated human T cells assessed as reduction in deoxythymidine incorporation; format: cell-based; conditions: T-cell
Target sequence in this assay (P27707 whole entry, looked up): as the sequence (P27707 whole entry) above

[13] = biological target: Deoxycytidine kinase (Mus musculus) (UniProt P43346); experiment: Inhibition of deoxycytidine kinase in anti CD3 and anti CD28 -stimulated mouse T cells assessed as reduction in deoxythymidine incorporation; format: cell-based; conditions: T-cell
Chain of Deoxycytidine kinase (Mus musculus) (P43346 whole entry, looked up): as the sequence (P43346 whole entry) above

Mus musculus [14] = experiment: Inhibition of deoxycytidine kinase in anti CD3 -stimulated mouse assessed as reduction in [3H]deoxycytidine incorporation at 100 mg/kg, po treated 1 day before, day 0 and day 1 after anti CD3 challenge measured on day 2; format: functional, organism-based; design: dose 100 mg/kg
Outline: (§2)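 In vivo mouse dCK inhibition. Compound was given by oral gavage on day -1, day 0 and day 1. Anti-CD3 (0.5 µg/g body wt) was given ip on day 0, after the second dose. […] (100 µCi/animal) was given ip on day 1. Spleens were harvested on day 2 and dissociated into single-cell suspensions normalized to 30 mg/ml by spleen weight. Aliquots were filtered onto glass fibre and counted by liquid scintillation. n = 6-8 mice per group; controls were vehicle and no anti-CD3.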

Mus musculus [15] = experiment: Inhibition of deoxycytidine kinase in anti CD3 -stimulated po dosed mouse assessed as reduction in [3H]deoxycytidine incorporation treated 1 day before, day 0 and day 1 after anti CD3 challenge measured on day 2; format: functional, organism-based; outline: as §2

Row | SMILES | IC50 (Deoxycytidine kinase [1]) | AUC(0-inf) [2] | Cmax [3] | half-life [4] | Tmax [5] | Vd [7] | clearance [8] | also measured
1 | Nc1nc(=O)n([C@H]2CC[C@H](NS(=O)(=O)c3ccc([N+](=O)[O-])cc3)C2)cc1F | 3200 nM | – | – | – | – | – | – | –
2 | Nc1nc(=O)n([C@H]2CC[C@H](NS(=O)(=O)c3cccc(-c4ccc(C(=O)O)cc4)c3)C2)cc1F | 15300 nM | – | – | – | – | – | – | –
3 | Nc1nc(=O)n([C@H]2CC[C@H](NS(=O)(=O)c3ccccc3)C2)cc1F | 3600 nM | – | – | – | – | – | – | –
4 | NC(=O)c1ccc(-c2cccc(S(=O)(=O)N[C@H]3CC[C@H](n4cc(F)c(N)nc4=O)C3)c2)cc1 | 89 nM | – | – | – | – | – | – | –
5 | Nc1nc(=O)n([C@H]2CC[C@H](NC(=O)c3cccc(-c4ccccc4)c3)C2)cc1F | 260 nM | – | – | – | – | – | – | –
6 | Nc1nc(=O)n([C@H]2CC[C@H](NS(=O)(=O)c3ccc(Br)cc3)C2)cc1F | 2700 nM | – | – | – | – | – | – | –
7 | Nc1nc(=O)n([C@H]2CC[C@H](NS(=O)(=O)c3cccc(-c4ccccc4)c3)C2)cc1F | 120 nM | – | – | – | – | – | – | –
8 | Nc1nc(=O)n([C@H]2CC[C@H](NS(=O)(=O)c3ccc(-c4ccccc4)cc3)C2)cc1F | 350 nM | – | – | – | – | – | – | –
9 | Cc1ccc(-c2cccc(S(=O)(=O)N[C@H]3CC[C@H](n4cc(F)c(N)nc4=O)C3)c2)cc1 | 110 nM | – | – | – | – | – | – | –
10 | Nc1nc(=O)n([C@H]2CC[C@H](NS(=O)(=O)c3cccc(Br)c3)C2)cc1F | 1900 nM | – | – | – | – | – | – | –

Now those with a lower IC50 (Deoxycytidine kinase [1]), led by results:

Row | IC50 (Deoxycytidine kinase [1]) | AUC(0-inf) [2] | Cmax [3] | half-life [4] | Tmax [5] | Vd [7] | clearance [8] | SMILES | also measured
11 | 79 nM | – | – | – | – | – | – | Nc1nc(=O)n([C@H]2CC[C@H](NS(=O)(=O)c3cccc(-c4cccc(Cl)c4)c3)C2)cc1F | –
12 | 64 nM | 0.6 µM·h | 0.3 µM | 1.2 h | 0.8 h | 4.4 L/kg | 63 mL/min/kg | COc1ccc(-c2cccc(S(=O)(=O)N[C@H]3CC[C@H](n4cc(F)c(N)nc4=O)C3)c2)cc1 | bioavailability [6]: 9%
13 | 63 nM | – | – | – | – | – | – | CS(=O)(=O)c1ccc(-c2cccc(S(=O)(=O)N[C@H]3CC[C@H](n4cc(F)c(N)nc4=O)C3)c2)cc1 | –
14 | 51 nM | 5.2 µM·h | 1 µM | 2.1 h | 2 h | 16 L/kg | 140 mL/min/kg | Nc1nc(=O)n([C@H]2CC[C@H](NS(=O)(=O)c3cccc(-c4ccc(Cl)cc4)c3)C2)cc1F | –
15 | 49 nM | – | – | – | – | – | – | N#Cc1ccc(-c2cccc(S(=O)(=O)N[C@H]3CC[C@H](n4cc(F)c(N)nc4=O)C3)c2)cc1 | –
16 | 45 nM | – | – | – | – | – | – | Nc1nc(=O)n([C@H]2CC[C@H](NS(=O)(=O)c3cccc(-c4ccccc4Cl)c3)C2)cc1F | –
17 | 42 nM | 15.8 µM·h | 16.2 µM | 0.8 h | 0.3 h | 0.2 L/kg | 3 mL/min/kg | Nc1nc(=O)n([C@H]2CC[C@H](NC(=O)c3cccc(-c4ccc(Cl)cc4)c3)C2)cc1F | bioavailability [6]: 12%
18 | 30 nM | 3.8 µM·h | 3.4 µM | 1.6 h | 0.3 h | 1.3 L/kg | 18 mL/min/kg | COc1ccc(-c2cccc(C(=O)N[C@H]3CC[C@H](n4cc(F)c(N)nc4=O)C3)c2)cc1 | bioavailability [6]: 17%
19 | 23 nM | – | – | – | – | – | – | Nc1nc(=O)n([C@H]2CC[C@H](NC(=O)c3cccc(-c4cccc(Cl)c4)c3)C2)cc1F | –
20 | 21 nM | 2.3 µM·h | 1.5 µM | 1.6 h | 0.3 h | 3 L/kg | 23 mL/min/kg | Cc1cc(Cl)ccc1-c1cccc(S(=O)(=O)N[C@H]2CC[C@H](n3cc(F)c(N)nc3=O)C2)c1 | bioavailability [6]: 15%
21 | 21 nM | 10.8 µM·h | 10.1 µM | 1.3 h | 0.3 h | 1.6 L/kg | 20 mL/min/kg | Cc1cc(Cl)ccc1-c1cccc(C(=O)N[C@H]2CC[C@H](n3cc(F)c(N)nc3=O)C2)c1 | bioavailability [6]: 58%
22 | 21 nM | – | – | – | – | – | – | Nc1nc(=O)n([C@H]2CC[C@H](NS(=O)(=O)c3cccc(-c4ccc(Cl)cc4Cl)c3)C2)cc1F | –
23 | 1.7 nM | 22 µM·h | 7.4 µM | 1.5 h | 0.6 h | 0.8 L/kg | 7 mL/min/kg | Nc1nc(=O)n([C@H]2CC[C@H](NC(=O)c3cc(-c4cc5ccccc5s4)ccn3)C2)cc1F | bioavailability [6]: 42%; Stability (Liver microsomes): Stable; Stability [9]: Stable; EC50 (Deoxycytidine kinase [10]): 17 nM; EC50 (Deoxycytidine kinase [11]): 90 nM; Activity (Deoxycytidine kinase [12]): inactive; Activity [13]: inactive; Activity (Mus musculus [14]): Active; Activity (Mus musculus [15]): Dose-dependent effect
